Screens from PubChem.
PPC-1+TRAIL kill = compounds killing PPC-1 cancer cells with TRAIL present (potentiator screen, no TRAIL-free arm); PPC-1 cells + TRAIL, ATPLite viability luminescence; cell killing (% activity), % at 4 µM or 5 µM; hit rate 0.41% among 220,000; AID 1443;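 active means cell killing above 50% in the first pass at 4 µM, then a duplicate retest at 5 µM averaging 50% or more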;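 further: plate controls were cells with TRAIL plus DMSO for no effect and medium-only wells lacking cells for full effect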
C8 TRAIL sens = sensitizes caspase-8 expressing cells to TRAIL; hit rate 1% among 360,000; inhibition (viability loss, TRAIL sensitization), % at 10 µM; NB7+C8 cells + TRAIL, ATPlite viability luminescence;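 active means compounds causing at least 50% loss of cell viability in the single-dose screen, relative to plate controls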
FLuc inhib CS = Photinus pyralis luciferase inhibition counter-screen; P08659; ATPLite firefly luciferase biochemical luminescence, 10 min; inhibition, % at 10 µM; hit rate 1.5% among 200,000;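 active means inhibition above about 50% when tested at 10 µM, limit read from the data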
Target sequence (P08659 whole entry, looked up): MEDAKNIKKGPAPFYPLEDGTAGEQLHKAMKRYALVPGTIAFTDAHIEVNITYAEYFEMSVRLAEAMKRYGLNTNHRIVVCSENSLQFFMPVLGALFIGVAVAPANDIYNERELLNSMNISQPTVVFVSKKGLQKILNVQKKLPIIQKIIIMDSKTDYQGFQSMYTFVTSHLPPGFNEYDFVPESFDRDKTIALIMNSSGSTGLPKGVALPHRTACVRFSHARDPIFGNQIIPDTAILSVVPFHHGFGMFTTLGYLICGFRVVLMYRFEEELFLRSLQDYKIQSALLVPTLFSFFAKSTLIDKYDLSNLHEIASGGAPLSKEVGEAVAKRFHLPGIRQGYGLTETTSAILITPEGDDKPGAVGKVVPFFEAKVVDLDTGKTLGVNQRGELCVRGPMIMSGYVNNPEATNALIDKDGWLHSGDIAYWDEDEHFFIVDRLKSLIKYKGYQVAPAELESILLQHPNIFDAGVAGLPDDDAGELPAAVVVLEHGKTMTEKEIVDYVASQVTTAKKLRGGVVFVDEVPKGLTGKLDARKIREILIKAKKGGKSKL
FLuc stim CS = affects firefly luciferase, flagging false hits in luciferase stimulation screens; activation factor at 10 µM; P08659; ATPlite luciferase biochemical, luminescence, 10 min; 0 = ATP-free wells, 1 = DMSO control; 200,000 tested, under 10 active;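 active means luciferase activation factor, scaled between plate controls, of at least 2 with compound at 10 µM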
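Assay system – cell-free luciferase reagent · Medium – PBS-based ATP solution · Dosing – test compounds dosed from 2 mM stocks in 100% DMSO · Timing – 10 min, room temperature · Technique – light output (luminescence) · Measure – luminescence gain marking luciferase activators · Controls – No-ATP low control, compound-free enzyme-plus-ATP high control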
* marks the source's active call; other numbers are inactive results; · = no result shown. A selection: hits, their analogues and other compounds. The true share with any hit is near 1.5%.

SMILES	PPC-1+TRAIL kill	C8 TRAIL sens	FLuc inhib CS	FLuc stim CS
CCOc1ccccc1N1CCN(C(=O)c2cc(S(=O)(=O)N(C)C)ccc2N2CCCC2)CC1	·	2.8	·	·
COC(=O)c1ccc(/C=C(\C#N)c2ccccn2)cc1	43.2	52.2*	73.1*	0.3
O=S(=O)(c1cnc(Cl)c(Cl)c1)N1CCCc2ccccc21	42.6	-0.5	-4.1	1
C/C(=N\NC(=O)c1cc(C)[nH]n1)c1ccc(-c2ccccc2)cc1	·	2.8	·	·
Cc1cc(NC(=O)c2ccccc2)cc(NC(=O)c2ccccc2)c1C	·	14.0	·	·
C=CC(=O)N1C/C(=C/c2ccccc2)C(=O)/C(=C\c2ccccc2)C1	·	92.2*	·	·
CCN(CC)c1ccc(S(=O)(=O)N2CCOCC2)cc1NC(=O)Nc1ccccc1	·	-1.6	·	·
Cc1cccc(/C(N)=N/OC(=O)c2cccs2)c1	23.7	41.0	90.3*	0.1
Cc1cccc(/C(N)=N/OC(=O)c2ccc(F)cc2)c1	13.0	7.6	96.6*	0
NC(=O)c1sc2nc(-c3ccccc3)c3c(c2c1N)CCCC3	·	1.1	-4.2	1
Cc1ccc(NC(=O)c2ccccc2)s1	11.3	53.0*	76.1*	0.2
O=C(/C=C/Nc1ccc(F)cc1)c1ccco1	48.2	60.4*	91.6*	0.1
CC(=O)c1c(C)oc2c1C(=O)c1ccccc1C2=O	8.0	39.0	-9.5	1.1
O=C(C(=O)N1CCN(C/C=C/c2ccccc2)CC1)c1ccccc1	·	-4.4	·	·
Fc1ccc(-c2nnc(-c3ccc(Cl)cc3Cl)o2)cc1	·	85.9*	89.4*	0.1
COc1ccc(C2=Nc3ccccc3OC2)cc1	8.9	13.1	50.6*	0.5
Cc1ccccc1-n1ncc2c1CC(C)(C)CC2NC(=O)CCN1CCCCC1=O (stereo unspecified)	·	-4.6	·	·
C=CC[C@]12CCc3ccccc3C1N(c1ccc(C(=O)OCC)cc1)C2=O (stereo partly specified)	·	-0.1	·	·
COc1ccc2nc(-c3ccc(F)cc3)sc2c1	·	65.0*	·	·
CCOc1ccc(CCNC(=O)COC(=O)COc2ccc(C#N)cc2)cc1OCC	·	-5.3	·	·
CCOC(=O)CNC(=O)CSc1nnc(SCC(=O)NCC(=O)OCC)s1	26.7	7.2	2.3	1
COc1ccc(OCC(=O)Nc2nccs2)cc1	47.6	48.2	75.3*	0.2
CCO/C(C)=N/Oc1cnc2ccccc2c1	·	7.3	·	·
CC(c1ccco1)N(C(=O)COc1ccc(Cl)cc1)c1ccccn1 (stereo unspecified)	21.2	15.4	11.3	0.9
CC(=O)c1cccc(N2C(=NC(=O)C3CCCCC3)SC3CS(=O)(=O)CC32)c1 (stereo unspecified)	·	-21.3	·	·
SMILES	PPC-1+TRAIL kill	C8 TRAIL sens	FLuc inhib CS	FLuc stim CS
Cc1ccnc(Nc2cccnc2)n1	·	5.8	·	·
CCOc1ccc(S(=O)(=O)N(C)c2ccc(OCC(=O)Nc3nccs3)cc2)cc1	12.6	0.9	-0.3	1
O=C(Cc1csc(NC(=O)Nc2cccc(Cl)c2)n1)NC1CCCC1	·	3.6	·	·
CCOC(=O)C1=CCN(S(=O)(=O)c2ccccc2C)C1c1ccc(Cl)cc1 (stereo unspecified)	·	59.4*	·	·
CCN1CCc2c(sc(NC(=O)c3ccc(S(=O)(=O)N(C)c4ccccc4)cc3)c2C(=O)NC)C1	·	55.0*	·	·
CN(Cc1cnc2nc(N)nc(N)c2n1)c1ccc(C(=O)NC(CCC(=O)O)C(=O)O)c2ccccc12 (stereo unspecified)	·	83.5*	·	·
CN(C)CCCn1cnc2c(c1=N)C(c1ccccc1)c1ccc3ccccc3c1O2 (stereo unspecified)	·	70.5*	·	·
CCn1c(=O)c([N+](=O)[O-])c(Cl)c2ccccc21	12.3	51.9*	-8.2	1.1
Cc1ccc(-c2ccc(SCC(=O)NC3CCCC3)nn2)cc1	·	18.8	·	·
CCCSc1ccc2nc(-c3ccccc3)cn2c1	84.6*	92.0*	95.4*	0
CN(C(=O)c1ccco1)c1nc2c(s1)CCCC2	48.1	59.4*	77.3*	0.2
COCc1nn2c(N)c(-c3ccccc3)cnc2c1-c1ccccc1	·	51.0*	·	·
C=C1CC(COc2cc(=O)oc3ccccc23)(c2ccccc2)OC1=O (stereo unspecified)	·	93.3*	·	·
CCN1CCN(C(=O)Cn2nc(C)c3sc4ccccc4c3c2=O)CC1	·	4.1	·	·
COc1ccc(CNC(=O)c2nc(S(=O)(=O)Cc3ccccc3)ncc2Cl)cc1	·	30.9	·	·
CC(C1SC(=S)NC1=O)C1SC(=S)NC1=O (stereo unspecified)	·	-17.9	·	·
Cc1ccsc1CN(C)CC(=O)N(C)CC(=O)Nc1c(Cl)cccc1Cl	·	-9.1	·	·
CNC(=O)c1cc(Oc2ccc(NC(=O)Nc3ccc(Cl)c(C(F)(F)F)c3)cc2)ccn1	·	71.3*	·	·
C/C(Cn1nnc([N+](=O)[O-])n1)=N\NC(=O)c1ccc(O)cc1	14.5	57.0*	·	·
COc1ccc(OCC(=O)Nc2nc3ccccc3[nH]2)cc1	36.1	38.7	67.8*	0.3
CC(C)Sc1cc(Cl)nc(NC(=O)Nc2ccccc2)n1	·	90.5*	·	·
COc1ccc(-c2nnc(-c3cc4ccccc4oc3=O)o2)cc1	16.1	-4.4	5.0	0.9
C=CCN=C1NN=C(c2ccc3c(c2)OCCO3)CS1	31.3	35.4	93.8*	0.1
C[C@H]1CN([C@@H](C)CO)C(=O)CCCn2nncc2CO[C@@H]1CN(C)Cc1cccc(C(=O)O)c1	·	9.5	·	·
CCCn1c(C)cc(C(=O)COC(=O)c2ccc[nH]c2=O)c1C	14.6	54.2*	65.3*	0.3
SMILES	PPC-1+TRAIL kill	C8 TRAIL sens	FLuc inhib CS	FLuc stim CS
O=C(CCS(=O)(=O)c1ccccc1)Nc1cccc(-c2nc3ccccc3s2)c1	22.3	54.4*	27.3	0.7
CCOc1ccc(OCCCC(=O)N(CC)CC(=O)Nc2c(F)cccc2F)cc1	·	-4.2	·	·
Cc1ccc(C(=O)N/N=C\c2c(C)nn(-c3ccccc3)c2Cl)cn1	2.9	45.2	51.4*	0.5
CCOC(=O)c1ccc(S(=O)(=O)N2CCN(C(=O)c3cccc(S(=O)(=O)N4CC(C)OC(C)C4)c3)CC2)cc1 (stereo unspecified)	·	1.1	·	·
CCOc1ccc(C(=O)Nc2ccc3c(c2)OCCO3)cc1OC	30.9	36.3	59.8*	0.4
O=C1C=CC2(C=C1)O[C@H](Cc1ccccc1)[C@@H](Cc1ccccc1)O2	·	94.7*	·	·
Cc1ccc(C(=O)COC(=O)CCCC(=O)Nc2cc(C(F)(F)F)ccc2Cl)cc1C	13.0	4.5	54.2*	0.5
O=C(O)COc1ccc2c(c1)O/C(=C\c1cccs1)C2=O	12.9	4.4	·	·
NC(=O)c1sc2nc(-c3cccnc3)ccc2c1N	11.0	18.0	·	·
O=C(CNCc1cccs1)Nc1ccc(OC(F)(F)F)cc1	·	4.6	·	·
C/C(=N\Nc1nncc2ccccc12)c1ccc(C(C)(C)C)cc1	·	13.1	·	·
Oc1ccc(Br)cc1Cn1nnc2ccccc21	·	-15.8	·	·
Cc1ccc2c(c1)N=C(c1ccccc1)CC(C(Cl)Cl)=N2	39.2	58.3*	·	·
CC1CCc2c(sc3nc(C(C)(C)C)nc(N4CCN(C(=O)CCl)CC4)c23)C1 (stereo unspecified)	·	94.3*	·	·
O=c1[nH]c(-c2cccnc2)nc2sc(-c3ccccc3)cc12	20.4	-4.3	31.5	0.7
O=C(Cc1csc(N2CCOCC2)n1)N/N=C/c1ccc(Cl)cc1Cl	15.9	5.6	-4.3	1
